≈ marks a conversion by molar mass, not a printed value.
Key:
Aqueous solubility = assay type: physicochemical; conditions: water, room temperature (25°C), n=4
[1] = PTX loading by HPLC standard curve; assay type: physicochemical; conditions: HPLC peak area versus PTX content, n=5
Outline: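 PTX content of the conjugate was calculated theoretically and checked against an HPLC standard curve of peak area versus PTX content, with standards in anhydrous ethyl alcohol.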

[2] = Release of free PTX in PBS; assay type: physicochemical; conditions: PBS pH 7.4, 37°C, 4 hours
Outline: (§1)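 Test conjugate was dissolved at 5 mg per 2.5 mL in PBS pH 7.4 or human plasma and held at 37°C for up to 12 hours. Aliquots were drawn at set times and free PTX was extracted into ethyl acetate. Free PTX was quantified by reverse-phase C18 HPLC at 1 mL per minute and 30°C, with UV detection at 227 nm.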

[3] = Release of free PTX in human plasma, HPLC; assay type: in vitro ADME; conditions: 37°C, 4 hours
Outline: as §1

MDA-MB-231 cells [4] = experiment: Cellular uptake by flow cytometry; assay type: cell-based, human; conditions: MDA-MB-231, 1 mg/mL, 8 hours
Outline: (§2)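 Cells were seeded at 5×10^5 per well in culture medium (37°C, 5% CO2) and left overnight. They were then given 1 mg/mL solution of the FITC- or 5-aminofluorescein-labelled folate–PTX conjugates and incubated 8 h at 37°C. Cells were resuspended in PBS and immediately analysed by flow cytometry for percentage of fluorescent cells.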

MCF-7 cells [5] = experiment: Cellular uptake by flow cytometry; assay type: cell-based, human; conditions: MCF-7, 1 mg/mL, 8 hours
Outline: as §2

A549 cells [6] = experiment: Cellular uptake by flow cytometry; assay type: cell-based, human; conditions: A549, 1 mg/mL, 8 hours
Outline: as §2

HEK293 cells = experiment: Cellular uptake by flow cytometry; assay type: cell-based, human; conditions: HEK293 normal cells, 1 mg/mL, 8 hours
Outline: as §2

[7] = system: tumor cell lines (MDA-MB-231, MCF-7, A549); experiment: Cellular uptake by flow cytometry, tumor groups together; assay type: cell-based, human; conditions: range over the three tumor cell lines
Outline: as §2

MDA-MB-231 cells [8] = experiment: Apoptosis study, PI staining and flow cytometry; assay type: cell-based, human; conditions: MDA-MB-231, 24 hours, 1 mg/mL
Outline: (§3)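 Cells grown at 37°C, 5% CO2 in DMEM or RPMI 1640 with 10% FBS and penicillin/streptomycin. They were exposed for 24 h to free PTX or the fluorescein-labelled folate–PTX conjugates, added as a 1 mg/mL solution. Cells were then resuspended in binding buffer, stained with propidium iodide, and analysed at once by flow cytometry. The PI-positive late apoptotic/necrotic quadrant (Q4) was scored.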

MCF-7 cells [9] = experiment: Apoptosis study, PI staining and flow cytometry; assay type: cell-based, human; conditions: MCF-7, 24 hours, 1 mg/mL
Outline: as §3

A549 cells [10] = experiment: Apoptosis study, PI staining and flow cytometry; assay type: cell-based, human; conditions: A549, 24 hours, 1 mg/mL
Outline: as §3

MCF-7 tumors = experiment: In vivo antitumor activity; set-up: species or system nude mice; conditions: MCF-7-bearing mice; for tumor growth inhibition rate: 5 mg/kg i.v. every 3 days, five injections
Outline: (§4)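 Tumor cells implanted in the upper right axillary fossa of nude mice; treatment began when tumors reached 0.2–0.5 cm diameter. Mice were randomized to four groups (n=5): PBS pH 7.4 control, free paclitaxel, or test conjugates, each at 5 mg/kg in 0.2 mL. Dosing was by tail vein every 3 days, five injections over 15 days. Tumor volume and body weight were recorded daily; values are mean ± SD.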

A549 tumors = experiment: In vivo antitumor activity; set-up: species or system nude mice; conditions: for tumor growth inhibition rate: 5 mg/kg i.v. every 3 days, five injections
Outline: as §4

[11] = system: MDA-MB-231, MCF-7, and A549 cancer cells; experiment: Cell viability; assay type: cell-based, human
Outline: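 MTT assay. Cells were plated at 5×10^3 per well and exposed for 48 h to PTX or the conjugates (theoretical PTX content 45.93% and 47.71%) at […]–1 μg/mL, equal to 0.01435–0.4771 μg/mL conjugated PTX. Each drug was tested in six wells. MTT (5 mg/mL stock) was then added and absorbance read at 490 nm.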

Acute toxicity = conditions: both, Kunming, mouse, in vivo, iv
normal (Kunming) mice = experiment: Acute toxicity; conditions: tail vein, mice

Row | Compound | PTX loading [1] | free PTX released [2] [%] | cell uptake rate (MDA-MB-231 cells [4]) [%] | cell uptake rate (MCF-7 cells [5]) [%] | cell uptake rate (A549 cells [6]) [%] | cell uptake rate (HEK293 cells) [%] | percentage cell uptake in the tumor groups [7] | late apoptosis/necrotic value (Q4) (MDA-MB-231 cells [8]) [%] | late apoptosis/necrotic value (Q4) (MCF-7 cells [9]) [%] | late apoptosis/necrotic value (Q4) (A549 cells [10]) [%] | decrease of body weight, of original weight (A549 tumors; A549-bearing mice) | tumor growth inhibition rate (MCF-7 tumors) | tumor growth inhibition rate (A549 tumors; A549-bearing mice) [%] | other results
1 | CC(=O)O[C@H]1C(=O)[C@@]2(C)[C@H]([C@H](OC(=O)c3ccccc3)[C@]3(O)C[C@H](OC(=O)[C@H](OC(=O)[C@H](CCC(=O)Nc4ccc5c(c4)C(=O)OC54c5ccc(O)cc5Oc5cc(O)ccc54)NC(=O)CC[C@H](NC(=O)c4ccc(NCc5cnc6nc(N)[nH]c(=O)c6n5)cc4)C(=O)O)[C@@H](NC(=O)c4ccccc4)c4ccccc4)C(C)=C1C3(C)C)[C@]1(OC(C)=O)CO[C@@H]1C[C@@H]2O [FA-5AF-Glu-PTX, folic acid-5-aminofluorescein-glutamic-paclitaxel] | 32.19%±0.35% | 23.3 | 85.9 | 75.1 | 59.0 | 1.9 | 59.01%–85.93% | 34.1 | 27.9 | 16.3 | about 2% | – | – | solubility (Aqueous solubility): 6410 ± 180 µg/mL (≈ 3.69 mM); free PTX released [3]: 54.84%; body weight change during treatment (MCF-7 tumors): gradual increase; inhibition rate relative to free PTX (A549 tumors; A549 tumor): ~1.3 times
2 | CC(=O)O[C@H]1C(=O)[C@@]2(C)[C@H]([C@H](OC(=O)c3ccccc3)[C@]3(O)C[C@H](OC(=O)[C@H](O)[C@@H](NC(=O)c4ccccc4)c4ccccc4)C(C)=C1C3(C)C)[C@]1(OC(C)=O)CO[C@@H]1C[C@@H]2O [PTX, Paclitaxel, reference compound] | – | – | – | – | – | – | – | 25.8 | 19.9 | 14.6 | about 25.34% | about 38.16% | 35.23 | inhibition ratio (of total cells) ([11]; MTT, 48 hours, three tumor cell lines, maximum reached): ≤ 62.4%; body weight loss (MCF-7 tumors; end of treatment): 3.88 g; body weight loss, of original body weight (MCF-7 tumors; end of treatment): approximately 20%; decrease of body weight (A549 tumors; A549-bearing mice): 3.92 g; LD50 at 14 days (Acute toxicity): 25.48 ± 0.17 mg/kg; survival rate (normal (Kunming) mice; 15 mg/kg): 90%; survival rate (normal (Kunming) mice; 45 mg/kg): 0%
3 | folic acid-fluorescein-5(6)-isothiocyanate-arginine-paclitaxel [FA-FITC-Arg-PTX] | 38.70%±0.49% | 25.8 | 89.6 | 78.1 | 63.2 | 2.1 | 63.22%–89.63% | 36.5 | 26.7 | 16.8 | – | 57.63% | 48.65 | cell viability ([11]; tumor cells, high doses): approximately 20%

Reference: publication PMC4562733 (International Journal of Nanomedicine, 2015)
